Bioassay records deposited in PubChem by several laboratories.
CHOP UPR activ: apoptotic UPR (CHOP) activation. CHO-CHOP luciferase reporter, luminescence; percent of tunicamycin response over DMSO baseline. activation, % at 10 µM. hit rate 0.34% among 330,000. AID 449763;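 active means at 10 µM dose, activation of 40% or more, normalized to positive control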
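Material: CHO-CHOP cells, stable luciferase reporter of PERK-eIF2a-CHOP signalling; quantity: 500 reporter cells seeded per well; buffer or medium: F12 medium containing 10% fetal bovine serum; compound: one dose, 10 µM in 0.5% DMSO; incubation: 6 h compound treatment, 37 °C; measured by: Steady-Glo luciferase luminescence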
Fh CTSL1 inh: counter-screen for PFM18AAP inhibitors: inhibitors of F. hepatica cathepsin L1; AID 1906; recombinant F. hepatica cathepsin L1, Z-Leu-Arg-MCA fluorescence; inhibition, % at 5.96 µM; hit rate 0.49% among 300,000;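 active means inhibition above the mean of all tested compounds plus 3 SD, set per screening campaign, cut at about 17% in these data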
CHOP inh: CHOP inhibition in unfolded protein response | CHO-K1 CHOP-promoter luciferase, tunicamycin-induced, 15-18 h | inhibition, % at 10 µM | hit rate 3.8% among 220,000;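 active means compounds that reduced the stress-induced luciferase reporter signal by more than about 70% of percent inhibition, limit read from the data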
UCH37 DUB inh: blocks the human deubiquitinase UCH37 | hit rate 0.33% among 330,000 | inhibition, % (test concentration not listed) | purified proteasome/UCH37, Ub-AMC cleavage fluorescence;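 active means mean inhibition over replicate wells above about 20%, limit read from the data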
Target sequence (Q9Y5K5 whole entry, looked up): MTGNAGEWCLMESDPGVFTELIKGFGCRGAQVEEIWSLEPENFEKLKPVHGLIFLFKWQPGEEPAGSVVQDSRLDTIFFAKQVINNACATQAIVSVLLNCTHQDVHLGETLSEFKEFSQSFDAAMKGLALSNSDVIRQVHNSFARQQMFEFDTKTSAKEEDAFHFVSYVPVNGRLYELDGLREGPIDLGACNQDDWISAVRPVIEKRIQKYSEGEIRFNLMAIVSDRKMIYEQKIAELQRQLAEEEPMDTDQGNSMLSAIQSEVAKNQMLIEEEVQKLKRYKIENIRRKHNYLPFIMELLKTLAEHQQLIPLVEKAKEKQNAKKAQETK
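Signal – fluorescence, ex 355 nm, em 460 nm · System – Proteasome-bound UCH37 · Input – 0.15 nM proteasome as dispensed · Timing – 30 min preincubation with enzyme, 25 min cleavage at room temperature · Read-out basis – percent inhibition of cleavage signal versus uninhibited and no-proteasome wells · Medium – Tris-HCl pH 7.4 with ATP-MgCl2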
XBP1 UPR activ: adaptive UPR (XBP1) activation; AID 463104; CHO-XBP1 luciferase reporter, IRE1-XBP1 UPR activation, luminescence; percent of tunicamycin response, DMSO as zero; activation, % at 20 µM; hit rate 0.33% among 330,000;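 active means versus positive control, 20 µM dose yields 30% or more activation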
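Assay system: IRE1-XBP1 luciferase reporter CHO line. Input: 1000 cells/well. Buffer or medium: F12 with 10% serum. Doses: 20 µM, 1% DMSO. Times: overnight seeding at 37 °C, 6 h compound treatment at 37 °C. Technique: Steady-Glo luciferase glow luminescence, 10 min after reagent addition.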
Large screens that a line does not name were inactive. This excerpt belongs to a sample that is enriched for hits.

NC(=O)CC(NC(=O)Cc1cccc2ccccc12)c1ccc(NC2CCCCCCC2)c([N+](=O)[O-])c1 (stereo not drawn)	CHOP inh 74.8 (no result: UCH37 DUB inh)
N#Cc1nc(COc2ccc(Cl)cc2)oc1N1CCCCCC1	Fh CTSL1 inh 59.6, CHOP inh 70.7
O=C(Nc1ccc(F)cc1F)Nc1csc2ccccc12	none
CC(=NNC(=O)NC1CCCCC1)c1ccco1	none (no result: CHOP UPR activ, Fh CTSL1 inh, CHOP inh, XBP1 UPR activ)
CC(C)C(C(=O)O)N1C(=O)/C(=C/c2cccn2C)SC1=S (stereo not drawn)	UCH37 DUB inh 24.9 (no result: CHOP UPR activ, XBP1 UPR activ)
O=c1c2ccccc2nc(NN=Cc2ccccc2)n1O	none (no result: CHOP UPR activ, Fh CTSL1 inh, CHOP inh, XBP1 UPR activ)
O=C(NCc1ccco1)/C(=C\c1ccco1)NC(=O)c1ccccc1Cl	none (no result: CHOP inh)
O=[N+]([O-])c1ccc(OCc2cccc(COc3ccc([N+](=O)[O-])cc3)n2)cc1	CHOP inh 83.0
O=S(=O)(NCCc1csc(-c2cccnc2)n1)c1cccs1	none
O=C1N(Nc2ccccc2)C(c2ccc(Br)cc2)C12CCCC2 (stereo not drawn)	CHOP inh 93.9
O=[N+]([O-])c1cc(C=NNc2nc(-c3ccccc3)cs2)ccc1O	none (no result: CHOP UPR activ, Fh CTSL1 inh, CHOP inh, XBP1 UPR activ)
Cc1cc(NC(=O)c2ccccc2)c(Cl)cc1N	CHOP inh 71.7 (no result: Fh CTSL1 inh)
CCC1(CC)Cc2ccccc2-c2nc(NCCO)[nH]c(=O)c21	none
N#C/C(=C(/O)COC(=O)COc1cccc(Br)c1)c1nc2ccccc2[nH]1	CHOP inh 74.6
Cc1cccc(N2CCN(CC(=O)NCC3CCCCC3)CC2)c1C	CHOP inh 76
O=C(NCc1ccco1)/C(=C/c1ccco1)NC(=O)c1ccco1	Fh CTSL1 inh 19
CCCCCOC(=O)c1ccc(NC(=O)c2ccco2)cc1	CHOP inh 82 (no result: UCH37 DUB inh)
CCN(CC)C(=O)C(=O)NN=Cc1cccs1	none (no result: CHOP UPR activ, Fh CTSL1 inh, CHOP inh, XBP1 UPR activ)
COc1ccc(C=NNC(=O)CNC(=O)C2COc3ccccc3O2)cc1[N+](=O)[O-] (stereo not drawn)	none (no result: CHOP UPR activ, Fh CTSL1 inh, CHOP inh, XBP1 UPR activ)
Nc1nc(Br)c2c(F)cccc2c1-c1ccc(F)cc1	CHOP inh 74.3
CC(=O)C(=NNc1ccccc1[N+](=O)[O-])N1CCCc2ccccc21	none (no result: CHOP UPR activ, Fh CTSL1 inh, CHOP inh, XBP1 UPR activ)
COc1ccc(NC(=O)CNCCC2=CCCCC2)cc1	none
O=C(Nc1ccc(NC(=O)c2cccs2)cc1)c1ccc(Br)o1	CHOP inh 90.5 (no result: UCH37 DUB inh)
COc1ccc(NC(=O)Nc2cccc(C(=O)N3CCOCC3)c2)cc1OC	Fh CTSL1 inh 17.4
CC(=NNC(=O)c1cc(C(C)C)[nH]n1)c1ccco1	none (no result: CHOP UPR activ, Fh CTSL1 inh, CHOP inh, XBP1 UPR activ)
COc1ccc(-c2cn3cccnc3n2)cc1NC(=O)c1ccc(Br)o1	CHOP inh 85.7
Cc1ccc(-n2c(SCC(=O)NN=Cc3ccc(C)s3)nnc2-c2ccccc2)cc1	none (no result: CHOP UPR activ, Fh CTSL1 inh, CHOP inh, XBP1 UPR activ)
CC(=O)OC1COC(OC2C(O)C(C)OC(OC3C(OC4CCC5(C)C(CCC6(C)C5CC=C5C7CC(C)(C)CCC7(C(=O)O)CCC56C)C4(C)CO)OCC(O)C3O)C2O)C(O)C1OC(C)=O (stereo not drawn)	CHOP inh 92 (no result: UCH37 DUB inh)
Fc1cc2ncn(Cc3ccccc3)c2cc1F	UCH37 DUB inh 24.9
COc1ccccc1N1CCN(N=Cc2cccc(O)c2)CC1	none (no result: CHOP UPR activ, Fh CTSL1 inh, CHOP inh, XBP1 UPR activ)
COc1cc(C=NN2CCN(Cc3ccccc3)CC2)cc(OC)c1OC(C)=O	none (no result: CHOP UPR activ, Fh CTSL1 inh, CHOP inh, XBP1 UPR activ)
CC(=O)c1cc(NC(=O)c2ccccc2)c(=O)oc1C	none
O=C(CCc1ccc(S(=O)(=O)NC2CCCCC2)cc1)N(Cc1ccccc1)Cc1ccccc1	UCH37 DUB inh 32.6
CN(O)C=NC(=S)Nc1ccc(Cl)cc1Cl	none (no result: CHOP UPR activ, Fh CTSL1 inh, CHOP inh, XBP1 UPR activ)
CCCCOC(=O)c1ccc(NC(=O)/C=C/c2cccs2)cc1	CHOP inh 75
COc1ccc(S(=O)(=O)n2nc(OC(=O)c3c(-c4ccccc4Cl)noc3C)cc2N)cc1	Fh CTSL1 inh 17.6
COc1ccccc1C=NN1C(=O)C2C3C=CC(CC3)C2C1=O (stereo not drawn)	none (no result: CHOP UPR activ, Fh CTSL1 inh, CHOP inh, XBP1 UPR activ)
Cc1cc(C)cc(OCC(=O)OC/C(O)=C(\C#N)c2nc3ccccc3[nH]2)c1	CHOP inh 78.7
NC(=O)CC(NC(=O)Cc1ccc(Br)cc1)c1ccc(NC2CCCCCCC2)c([N+](=O)[O-])c1 (stereo not drawn)	none (no result: CHOP UPR activ, Fh CTSL1 inh, CHOP inh, XBP1 UPR activ)
O=C1OC(c2ccccc2)C2(CCCC2)C(=O)C12CCCC2 (stereo not drawn)	none
CCc1nc2ccccc2c(=O)n1NC(=O)c1c(O)c2cccc3c2n(c1=O)CCC3	CHOP inh 95
COC(=O)c1ccc(-n2c(C)cc(C=NNc3nc(C)cc(=O)[nH]3)c2C)cc1	none (no result: CHOP UPR activ, Fh CTSL1 inh, CHOP inh, XBP1 UPR activ)
CCCC(C(=O)O)N1C(=O)/C(=C/c2cccn2C)SC1=S (stereo not drawn)	UCH37 DUB inh 22.5 (no result: CHOP UPR activ, XBP1 UPR activ)
O=C(CSCc1ccc(Cl)cc1)NN=Cc1c(Cl)cccc1Cl	none (no result: CHOP UPR activ, Fh CTSL1 inh, CHOP inh, XBP1 UPR activ)
COc1cccc(-c2cc(C(=O)Nc3c(C)nn(Cc4ccccc4)c3C)no2)c1	none
